Results from ChEMBL document CHEMBL1130207, “Structure-activity relationships for acridine-substituted analogues of the mixed topoisomerase I/II inhibitor N-[2-(dimethylamino)ethyl]acridine-4-carboxamide” (J Med Chem, 1997).

Assays:
LLTC cell line = test: Inhibitory concentration required to reduce Lewis lung carcinoma cell number to 50% of control cultures; format: functional, cell-based; details: Mus musculus
How it was run: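 Lewis lung carcinoma cells seeded at 10³ per well and exposed to drug for 4 days. Growth read by sulforhodamine assay; IC50 is the drug concentration (nM) that cuts cell number to 50% of control cultures. Value is the mean of at least two independent determinations done in duplicate; coefficient of variation 7.9–8.5%.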

Jurkat [1] = test: Ratio of IC50 of mutant Jurkat leukemia (JLD) to the IC50 of Jurkat leukemia (JLC sensitive, wild type); format: functional, Homo sapiens
How it was run: (§1)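 Jurkat lines were each plated at 3.75 × 10³ per well and grown 4 days with drug: parental JL_C, amsacrine-resistant JL_A and doxorubicin-resistant JL_D. Growth was read by sulforhodamine assay. IC50 is the concentration giving 50% of control cell number. Ratio is IC50 in JL_A or JL_D divided by IC50 in JL_C.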

Jurkat [2] = test: Inhibitory concentration required to reduce human Jurkat leukemia (JLC sensitive, wild type) cell number to 50% of control cultures; format: functional, cell-based
Jurkat [3] = test: Ratio of IC50 of Jurkat leukemia amsacrine (JLA) to the IC50 of Jurkat leukemia (JLC sensitive, wild type); format: functional, Homo sapiens; how it was run: as §1
P388 = test: Inhibitory concentration required to reduce murine p388 leukemia cell number to 50% of control cultures; format: functional, cell-based; details: Mus musculus

IC50 (LLTC cell line)	IC50 (Jurkat [2])	IC50 (P388)	SMILES	Ratio (Jurkat [1])	Ratio (Jurkat [3])
258 nM	919 nM	120 nM	CN(C)CCNC(=O)c1cccc2cc3c(Cl)cccc3nc12	1.3	1.25
452 nM	1420 nM	340 nM	CN(C)CCNC(=O)c1cccc2cc3cccnc3nc12	1.2	1.1
36 nM	111 nM	26 nM	COc1cccc2cc3cccc(C(=O)NCCN(C)C)c3nc12	5.6	4.9
447 nM	756 nM	87 nM	CN(C)CCNC(=O)c1cccc2cc3cc(Br)ccc3nc12	1	0.8
36 nM		6.5 nM	CN(C)CCNC(=O)c1cccc2cc3cccc(Cl)c3nc12		4.2
706 nM	1660 nM	250 nM	CN(C)CCNC(=O)c1cccc2cc3cccc(-c4ccccc4)c3nc12	1.4	1.55
272 nM	212 nM	260 nM	CN(C)CCNC(=O)c1cccc2cc3ccc(N(C)C)cc3nc12	0.85	0.6
5.6 nM	46 nM	6.4 nM	Cc1cccc2cc3cccc(C(=O)NCCN(C)C)c3nc12	4.8	4.6
4590 nM	4390 nM	6300 nM	CN(C)CCNC(=O)c1cccc2cc3cc(C(C)(C)C)ccc3nc12	1.2	1.1
5.3 nM	27 nM	8 nM	CN(C)CCNC(=O)c1cccc2c(N)c3ccccc3nc12	6.1	4.6
1680 nM	2480 nM	1100 nM	CN(C)CCNC(=O)c1cccc2cc3cc(N(C)C)ccc3nc12	1.8	1.8
281 nM	580 nM	160 nM	COc1ccc2cc3cccc(C(=O)NCCN(C)C)c3nc2c1	1.1	1.1
5950 nM	6390 nM	8600 nM	CN(C)CCNC(=O)c1cccc2cc3cc(C(F)(F)F)ccc3nc12	1	0.8
372 nM	1060 nM	250 nM	Cc1cccc2nc3c(C(=O)NCCN(C)C)cccc3cc12	1.05	0.95
230 nM	446 nM	160 nM	CN(C)CCNC(=O)c1cccc2cc3ccc(Br)cc3nc12	1.1	0.9
176 nM	625 nM	96 nM	Cc1ccc2cc3cccc(C(=O)NCCN(C)C)c3nc2c1	1.5	1.3
469 nM	508 nM	170 nM	CN(C)CCNC(=O)c1cccc2cc3cc(O)ccc3nc12	3	2.5
2830 nM	1120 nM	890 nM	CN(C)CCNC(=O)c1ccc2nc3c(C(=O)NCCN(C)C)cccc3cc2c1	1	0.6
17 nM	75 nM	18 nM	CN(C)CCNC(=O)c1cccc2cc3cccc(C(F)(F)F)c3nc12	5	4.4
735 nM	1350 nM	330 nM	Cc1ccc2nc3c(C(=O)NCCN(C)C)cccc3cc2c1	1.1	1

IC50 (LLTC cell line)	IC50 (Jurkat [2])	IC50 (P388)	SMILES	Ratio (Jurkat [1])	Ratio (Jurkat [3])
21 nM	103 nM	14 nM	CN(C)CCNC(=O)c1cccc2cc3cccc(F)c3nc12	5.6	4.5
122 nM	455 nM	49 nM	CN(C)CCNC(=O)c1cccc2cc3ccc(F)cc3nc12	1.9	1.5
346 nM	1840 nM	240 nM	CCc1ccc2nc3c(C(=O)NCCN(C)C)cccc3cc2c1	1.85	1.55
6.2 nM	26 nM	3.8 nM	CN(C)CCNC(=O)c1cccc2cc3cccc(Br)c3nc12	4.9	3.8
161 nM	436 nM	150 nM	Cc1c2ccccc2nc2c(C(=O)NCCN(C)C)cccc12	1	0.85
156 nM	397 nM	125 nM	CN(C)CCNC(=O)c1cccc2cc3ccc(Cl)cc3nc12	1.3	1.1
5820 nM	7000 nM	3700 nM	CC(C)c1ccc2nc3c(C(=O)NCCN(C)C)cccc3cc2c1	1.2	0.9
469 nM	753 nM	250 nM	CN(C)CCNC(=O)c1cccc2cc3cc(Cl)ccc3nc12	1	0.8
4130 nM	5710 nM	1200 nM	CN(C)CCNC(=O)c1cccc2cc3cccc(N(C)C)c3nc12	0.9	0.85
20 nM	137 nM	18 nM	CCc1cccc2cc3cccc(C(=O)NCCN(C)C)c3nc12	4.4	4.1
832 nM	2500 nM	650 nM	CC(C)c1cccc2cc3cccc(C(=O)NCCN(C)C)c3nc12	1	1
158 nM	424 nM	55 nM	CN(C)CCNC(=O)c1cccc2cc3cc(F)ccc3nc12	2.1	1.8
168 nM	240 nM	94 nM	CN(C)CCNC(=O)c1cccc2cc3cc(-c4ccccc4)ccc3nc12	6.5	3
1750 nM	1350 nM	1130 nM	CN(C)CCNC(=O)c1cccc2cc3ccc(C(F)(F)F)cc3nc12	1	0.9
810 nM	1590 nM	580 nM	COc1ccc2nc3c(C(=O)NCCN(C)C)cccc3cc2c1	1.1	1
1200 nM	2700 nM	4100 nM	CN(C)CCNC(=O)c1cccc2c(-c3ccccc3)c3ccccc3nc12	1.1	0.8
189 nM	580 nM	98 nM	CN(C)CCNC(=O)c1cccc2cc3ccccc3nc12	2.3	1.9
12 nM	37 nM	20 nM	COc1cc(NS(C)(=O)=O)ccc1Nc1c2ccccc2nc2ccccc12 [AMSACRINE]	73.7	84.9
22 nM	9.6 nM	15 nM	COc1cccc2c1C(=O)c1c(O)c3c(c(O)c1C2=O)C[C@@](O)(C(=O)CO)C[C@@H]3O[C@H]1C[C@H](N)[C@H](O)[C@H](C)O1 [DOXORUBICIN]	12.7	4.39
